Data on 32 molecules can be found in ChEMBL document CHEMBL1165887, “Structure-activity relationships of monomeric C2-aryl pyrrolo[2,1-c][1,4]benzodiazepine (PBD) antitumor agents” (J Med Chem, 2010).

Assay [1] can be described thus: Growth inhibition of human NCI60 cells after 48 hrs by SRB assay. The class given is functional. To be noted: NCI60, 48 h; for CC50: read-out: LC50 (the source's name). In general terms: Sulforhodamine B stains cellular protein and so reports cell mass.
A further assay has as its system K562. Briefly: Cytotoxicity against human K562 cells after 96 hrs by alamar blue assay. In kind it is functional, cell-based. To be noted: K562, 96 h. A digest of the protocol: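 K562 cells kept in RPMI with 10% fetal calf serum and 2 mM glutamine, seeded at 10⁴ cells/mL. Compounds serially diluted in DMSO and added in triplicate; exposure 96 h at 37 °C, 5% CO₂. Alamar Blue (1 μM final) then added for a further 4 h; read by fluorescence emission at 580-620 nm.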
(In general: Resazurin is reduced to fluorescent resorufin, in cell work by metabolically active cells.)

As a reminder, the GI50 is the concentration that inhibits growth by half. A higher GI50 goes with lower sensitivity of the cells. What is called TGI is the concentration at which net growth stops. A lower TGI goes with more potent growth arrest. A word on the IC50: it is the midpoint of a concentration-inhibition curve. With `COc1cc2c(cc1OC)C(=O)N1C=C(c3ccc4ccccc4c3)C[C@H]1[C@H](S(=O)(=O)O)N2`, in assay [1], the GI50 is 2 nM, total growth inhibition (TGI) required 20 nM and the CC50 worked out at 45.4 nM. This molecule also registered an IC50 in the assay with K562 of 1.8 nM.
On the same counts, the results for `COc1cc2c(cc1OC)C(=O)N1C=C(c3ccc(C(=O)N4CCN(C)CC4)cc3)C[C@H]1C=N2` are 15 nM, 710 nM, 13800 nM and 59.5 nM.
As for `COc1cc2c(cc1OC)C(=O)N1C=CC[C@H]1C=N2`, in assay [1], the GI50 was determined as 1350 nM, total growth inhibition (TGI) required 8130 nM and the CC50 was determined as 60200 nM. Half-maximal inhibition with K562 (IC50) required 14.4 nM.
For the molecule `C=CC1=CN2C(=O)c3cc(OC)c(OC)cc3N=C[C@@H]2C1`, in assay [1], the GI50 turned out to be 78 nM, the TGI amounted to 1230 nM and the CC50 turned out to be 30200 nM. Further, inhibition in the assay with K562 was half-maximal at 2.7 nM (IC50).
With `COc1cc2c(cc1OC)C(=O)N1C=C(c3cccc(F)c3)C[C@H]1C=N2`, in assay [1], halving of growth (GI50) required 3 nM, total growth inhibition (TGI) required 50 nM and the CC50 worked out at 16600 nM. The molecule also had an IC50 in the assay on K562 of 6.4 nM.
In the case of `COc1cc2c(cc1OC)C(=O)N1C=C(c3cccc(C(=O)NCCCN(C)C)c3)C[C@H]1C=N2`, in assay [1], the GI50 worked out at 102 nM, net growth stopped (TGI) at 850 nM and the CC50 came to 14100 nM. The IC50 with K562 is 273 nM.
In the assay on K562, `COc1cc2c(cc1OC)C(=O)N1C=C(c3ccc(Br)cc3)C[C@H]1C=N2` yielded an IC50 of 237 nM.
On to `COc1cc2c(cc1OC)C(=O)N1C=C(/C=C/c3ccc(C)cc3)C[C@H]1C=N2`, for which, in assay [1], the GI50 was 2 nM, total growth inhibition (TGI) required 50 nM and the CC50 is 440 nM. This molecule also returned an IC50 with K562 of 41.1 nM.
`COc1cc2c(cc1OC)C(=O)N1C=C(c3ccccc3C(F)(F)F)C[C@H]1C=N2`: in assay [1], the GI50 was determined as 16 nM, net growth stopped (TGI) at 160 nM and the CC50 turned out to be 4360 nM. The molecule further gave an IC50 in the assay with K562 of 258 nM.
With `COc1cc2c(cc1OC)C(=O)N1C=C(/C=C/c3ccc(F)cc3)C[C@H]1C=N2`, in assay [1], the GI50 was 5 nM, total growth inhibition (TGI) required 10 nM and the CC50 turned out to be 1100 nM. In addition, in the assay on K562, the IC50 stood at 0.13 nM.
In the same order, the values of `COc1cc2c(cc1OC)C(=O)N1C=C(c3ccc(NC(C)=O)cc3)C[C@H]1C=N2` are 6 nM, 200 nM, 11500 nM and 29.7 nM.
Turning to `CCOc1ccc2cc(C3=CN4C(=O)c5cc(OC)c(OC)cc5N=C[C@@H]4C3)ccc2c1`, in assay [1], growth was halved (GI50) at 2 nM, the TGI was determined as 20 nM and the CC50 was found to be 1950 nM. Further, the IC50 in the assay on K562 is 12.6 nM.
On to `COc1cc2c(cc1OC)C(=O)N1C=C(c3cc4ccccc4s3)C[C@H]1C=N2`, for which, in assay [1], the GI50 worked out at 5 nM, total growth inhibition (TGI) required 90 nM and the CC50 turned out to be 540 nM. Further, the IC50 in the assay on K562 was 26.7 nM.
On the same counts, the results for `COc1cc2c(cc1OC)C(=O)N1CCC[C@H]1C=N2` are 2140 nM, 19000 nM, 57500 nM and 488 nM.
As to `COc1cc2c(cc1OC)C(=O)N1C=C(c3cc4ccccc4o3)C[C@H]1C=N2`, in assay [1], the GI50 is 6 nM, total growth inhibition (TGI) required 50 nM and the CC50 was 440 nM. Also, the IC50 in the assay on K562 was 10.8 nM.
On the same counts, the results for `COc1cc2c(cc1OC)C(=O)N1C=C(c3cccnc3)C[C@H]1C=N2` are 5 nM, 70 nM, 17000 nM and 18.2 nM.
With `COc1cc2c(cc1OC)C(=O)N1C=C(c3ccc(C(=O)NCCO)cc3)C[C@H]1C=N2`, in assay [1], halving of growth (GI50) required 158 nM, the TGI stood at 1860 nM and the CC50 was found to be 12600 nM. Further, half-maximal inhibition with K562 (IC50) was put at 161 nM.
As for `COc1cc2c(cc1OC)C(=O)N1C=C(c3cccc(OC(F)(F)F)c3)C[C@H]1C=N2`, in assay [1], the GI50 worked out at 6 nM, the TGI turned out to be 180 nM and the CC50 came out at 7240 nM. The same molecule came in with an IC50 in the assay on K562 of 76.5 nM.
On to `COc1cc2c(cc1OC)C(=O)N1C=C(c3cccc(C(F)(F)F)c3)C[C@H]1C=N2`, for which, in assay [1], the GI50 was determined as 6 nM, total growth inhibition (TGI) required 30 nM and the CC50 came to 1350 nM. The molecule further gave an IC50 in the assay on K562 of 46.8 nM.
For `COc1cc2c(cc1OC)C(=O)N1C=C(c3cccc(C(=O)NCCN(C)C)c3)C[C@H]1C=N2`, in assay [1], the GI50 was found to be 27 nM, the total growth inhibition concentration (TGI) is 1860 nM and the CC50 was determined as 10500 nM. Further, the IC50 in the assay on K562 is 119 nM.
Turning to `COc1cc2c(cc1OC)C(=O)N1C=C(c3ccc(O)cc3)C[C@H]1C=N2`, in assay [1], the GI50 was determined as 2 nM, the TGI turned out to be 80 nM and the CC50 stood at 3390 nM. For the same molecule, 10.3 nM corresponded to half-maximal inhibition in the assay on K562 (IC50).
As to `COc1cc2c(cc1OC)C(=O)N1C=C(c3cccc4c3oc3ccccc34)C[C@H]1C=N2`, in assay [1], the 50% growth inhibitory concentration (GI50) was 49 nM, the TGI amounted to 210 nM and the CC50 was found to be 2820 nM. The molecule also had an IC50 in the assay on K562 of 162 nM.
For `COc1ccc([C@H]2C[C@H]3C=Nc4cc(OC)c(OC)cc4C(=O)N3C2)cc1`, in assay [1], the GI50 turned out to be 9770 nM, the total growth inhibition concentration (TGI) is 43600 nM and the CC50 worked out at 91200 nM. Further, the half-maximal inhibitory concentration (IC50) with K562 was over 1000 nM.
`COc1cc2c(cc1OC)C(=O)N1C=C(c3cnn(C)c3)C[C@H]1C=N2`: in assay [1], the GI50 was 3 nM, net growth stopped (TGI) at 50 nM and the CC50 was 5370 nM. This molecule showed an IC50 with K562 of 12.2 nM.
Consider `COc1cc2c(cc1OC)C(=O)N1C=C(c3ccc(F)cc3)C[C@H]1[C@H](S(=O)(=O)O)N2`, for which, in assay [1], the 50% growth inhibitory concentration (GI50) was 5 nM, net growth stopped (TGI) at 40 nM and the CC50 amounted to 1.6 nM. Half-maximal inhibition in the assay with K562 (IC50) required 16.3 nM.
For `COc1cc2c(cc1OC)C(=O)N1C=C(c3ccncc3)C[C@H]1C=N2`, in assay [1], the GI50 stood at 18 nM, total growth inhibition (TGI) required 600 nM and the CC50 was found to be 26900 nM. The IC50 with K562 is 28.7 nM.
On to `COc1cc2c(cc1OC)C(=O)N1C=C(c3ccc4ncccc4c3)C[C@H]1[C@H](S(=O)(=O)O)N2`, for which, in assay [1], the GI50 is 0.2 nM, net growth stopped (TGI) at 4 nM and the CC50 turned out to be 1.4 nM. Moreover, the midpoint of inhibition in the assay with K562, the IC50, lay at 1.3 nM.
As to `COc1cc2c(cc1OC)C(=O)N1C=C(c3cccc(Cl)c3)C[C@H]1C=N2`, in assay [1], the GI50 was 17 nM, the TGI was 100 nM and the CC50 came to 540 nM. The molecule further had an IC50 with K562 of 19.4 nM.
With `COc1cc2c(cc1OC)C(=O)N1C=C(/C=C/c3ccc(C(F)(F)F)cc3)C[C@H]1C=N2`, in assay [1], halving of growth (GI50) required 3 nM, the TGI came out at 20 nM and the CC50 came out at 1100 nM. The molecule further returned an IC50 with K562 of 31.2 nM.
With `COc1cc2c(cc1OC)C(=O)N1C=C(c3ccc(N4CCN(C)CC4)cc3)C[C@H]1C=N2`, in assay [1], the GI50 amounted to 5 nM, the total growth inhibition concentration (TGI) is 80 nM and the CC50 stood at 8320 nM. Besides, the IC50 in the assay on K562 is 0.63 nM.
Turning to `COc1cc2c(cc1OC)C(=O)N1C=C(c3cccc(C)c3)C[C@H]1C=N2`, in assay [1], it took 5 nM to inhibit growth by half (GI50), net growth stopped (TGI) at 70 nM and the CC50 was determined as 7580 nM. This molecule had an IC50 with K562 of 9.5 nM.
In the assay with K562, `COc1cc2c(cc1OC)C(=O)N1C=C(c3cccc(C(=O)O)c3)C[C@H]1C=N2` had an IC50 of over 1000 nM.
